ChEMBL document CHEMBL1122160, “Structure--activity relationships of nogalamycin analogues” (1982)
pIC50: −log10 of the molar value.

Legend:
L1210 [1] = assay: Micromolar concentration required to inhibit the growth of L1210 cells by 50% was determined; type: functional; conditions: Mus musculus, read-out: ID50 (the source's name)
L1210 [2] = assay: Micromolar concentration required to inhibit the growth of L1210 cells by 90% was determined; type: functional, Mus musculus
Mus musculus [3] = assay: Tested for antitumor activity in vivo and the weight change in grams for the tumor in mouse was determined; type: functional
Summary of the method: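 Mice received 10^6 P-388 leukemia cells intraperitoneally on day 0, following the standard NCI protocol. Drug was injected daily on days 1-9, or only on days 1, 5 and 9 for certain analogues.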

Mus musculus [4] = assay: […] percent increase in life span of mice injected intraperitoneally with P-388 leukemia after administration (50 mg/kg)/day; type: functional
Summary of the method: (§1)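 P-388 leukemia cells (10^6) implanted intraperitoneally in mice on day 0, following a standard National Cancer Institute protocol. Drug was given daily on days 1-9, or on days 1, 5 and 9 for some analogues. Dose level is as in each line.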

Mus musculus [5] = assay: […] percent increase in life span of mice injected intraperitoneally with P-388 leukemia after administration (1.25 mg/kg)/day; type: functional; summary of the method: as §1
Mus musculus [6] = assay: […] percent increase in life span of mice injected intraperitoneally with P-388 leukemia after administration (8 mg/kg)/day; type: functional; summary of the method: as §1
Mus musculus [7] = assay: […] percent increase in life span of mice injected intraperitoneally with P-388 leukemia after administration (33 mg/kg)/day; type: functional; summary of the method: as §1
Mus musculus [8] = assay: […] percent increase in life span of mice injected intraperitoneally with P-388 leukemia after administration (12.5 mg/kg)/day; type: functional; summary of the method: as §1
Mus musculus [9] = assay: […] percent increase in life span of mice injected intraperitoneally with P-388 leukemia after administration (20 mg/kg)/day; type: functional; summary of the method: as §1
Mus musculus [10] = assay: […] percent increase in life span of mice injected intraperitoneally with P-388 leukemia after administration (5 mg/kg)/day; type: functional; summary of the method: as §1
Mus musculus [11] = assay: In vivo percent increase in life span of mice injected intraperitoneally with P-388 leukemia after administration (25 mg/kg)/day
Mus musculus [12] = assay: […] percent increase in life span of mice injected intraperitoneally with P-388 leukemia after administration (10 mg/kg)/day; type: functional; summary of the method: as §1
Mus musculus [13] = assay: […] percent increase in life span of mice injected intraperitoneally with P-388 leukemia after administration (1 mg/kg)/day; type: functional; summary of the method: as §1
Mus musculus [14] = assay: […] percent increase in life span of mice injected intraperitoneally with P-388 leukemia after administration (100 mg/kg)/day; type: functional; summary of the method: as §1
Mus musculus [15] = assay: […] percent increase in life span of mice injected intraperitoneally with P-388 leukemia after administration (16 mg/kg)/day; type: functional; summary of the method: as §1
Mus musculus [16] = assay: […] percent increase in life span of mice injected intraperitoneally with P-388 leukemia after administration (400 mg/kg)/day; type: functional; summary of the method: as §1
Mus musculus [17] = assay: […] percent increase in life span of mice injected intraperitoneally with P-388 leukemia after administration (6.25 mg/kg)/day; type: functional; summary of the method: as §1
Mus musculus [18] = assay: […] percent increase in life span of mice injected intraperitoneally with P-388 leukemia after administration (40 mg/kg)/day; type: functional; summary of the method: as §1

| Compound | pIC50 (L1210 [1]) | ID90 (L1210 [2]) [nM] | Weight change (Mus musculus [3]) [g] | other results |
| --- | --- | --- | --- | --- |
| COC1CC(C)(O)Cc2cc3c(c(O)c21)C(=O)c1c(O)cc2c(c1C3=O)OC1OC2(C)C(O)C(N(C)C=O)C1O (stereo not given) | 5.37 | >5000 |  |  |
| COC1C(C)OC(OC2CC(C)(O)Cc3cc4c(c(O)c32)C(=O)c2c(O)cc3c(c2C4=O)OC2OC3(C)C(OC(C)=O)C(N(C)C)C2OC(C)=O)C(OC)C1(C)OC (stereo not given) | 7.12 | 210 | -0.6 | ILS (Mus musculus [4]): 41% |
| CNC1C(O)C2Oc3c(cc(O)c4c3C(=O)c3cc5c(c(O)c3C4=O)C(OC)CC(C)(O)C5)C(C)(O2)C1O (stereo not given) | 6.42 | 110 | -1.3 | ILS (Mus musculus [5]): 73% |
| CSC1CC(C)(O)Cc2cc3c(c(O)c21)C(=O)c1c(O)cc2c(c1C3=O)OC1OC2(C)C(O)C(N(C)C)C1O (stereo not given) | 6.89 | 340 | -3.1 | ILS (Mus musculus [6]): 37% |
| CNC1C(O)C2Oc3c(cc(O)c4c3C(=O)c3cc5c(c(O)c3C4=O)C(OC3OC(C)C(OC)C(C)(OC)C3OC)CC(C)(O)C5)C(C)(O2)C1O (stereo not given) | 6.06 | >1000 | -0.6 | ILS (Mus musculus [7]): 24% |
| COC1CC(C)(O)Cc2cc3c(c(O)c21)C(=O)c1c(O)cc2c(c1C3=O)OC1OC2(C)C(O)C(N(C)C)C1O (stereo not given) | 7.21 | 130 | -0.4 | ILS (Mus musculus [8]): 197% |
| COC1C(C)OC(OC2CC(C)(O)Cc3cc4c(c(OC(C)=O)c32)C(=O)c2c(O)cc3c(c2C4=O)OC2OC3(C)C(OC(C)=O)C(N(C)C)C2OC(C)=O)C(OC)C1(C)OC (stereo not given) | 7.77 | 41 | -0.1 | ILS (Mus musculus [9]): 37% |
| COC1C(C)OC(OC2CC(C)(O)Cc3cc4c(c(O)c32)C(=O)c2c(O)cc3c(c2C4=O)OC2OC3(C)C(O)C(N(C)C)C2O)C(OC)C1(C)OC (stereo not given) | 6.74 | 270 | -0.2 | ILS (Mus musculus [10]): 93% |
| COC(=O)C1c2cc3c(c(O)c2C(OC2OC(C)C(OC)C(C)(OC)C2OC)CC1(C)O)C(=O)c1c(O)cc2c(c1C3=O)OC1OC2(C)C(O)C(N(C)C=O)C1O (stereo not given) | < 6.00 | >1000 | -0.1 | ILS (Mus musculus [11]): 12% |
| C#CCOC1CC(C)(O)Cc2cc3c(c(O)c21)C(=O)c1c(O)cc2c(c1C3=O)OC1OC2(C)C(O)C(N(C)C)C1O (stereo not given) | 6.82 | 320 | -0.7 | ILS (Mus musculus [12]): 41% |
| COC(=O)[C@@H]1c2cc3c(c(O)c2[C@@H](O[C@@H]2O[C@@H](C)[C@H](OC)[C@@](C)(OC)[C@H]2OC)C[C@]1(C)O)C(=O)c1c(O)cc2c(c1C3=O)O[C@H]1O[C@@]2(C)[C@@H](O)[C@@H](N(C)C)[C@@H]1O | 7.11 | 180 | -0.5 | ILS (Mus musculus [13]): 49% |
| CN(C)C1C(O)C2Oc3c(cc(O)c4c3C(=O)c3cc5c(c(O)c3C4=O)CCC(C)(O)C5)C(C)(O2)C1O (stereo not given) | 6.03 | 1760 | -1.2 | ILS (Mus musculus [14]): 21% |
| CNC1C(O)C2Oc3c(cc(O)c4c3C(=O)c3cc5c(c(O)c3C4=O)C(OC3OC(C)C(OC)C(C)(OC)C3OC)CC(C)(O)C5C(=O)OC)C(C)(O2)C1O (stereo not given) | 6.44 | 900 | -0.5 | ILS (Mus musculus [11]): 59% |
| CN(C)C1C(O)C2Oc3c(cc(O)c4c3C(=O)c3cc5c(c(O)c3C4=O)C(OCCBr)CC(C)(O)C5)C(C)(O2)C1O (stereo not given) | 7.62 | 71 | -1.3 | ILS (Mus musculus [15]): 60% |
| COC(=O)C1c2cc3c(c(O)c2CCC1(C)O)C(=O)c1c(O)cc2c(c1C3=O)OC1OC2(C)C(O)C(N(C)C)C1O (stereo not given) | 6.24 | 1510 | -0.7 | ILS (Mus musculus [4]): 27% |
| CN(C)C1C(O)C2Oc3c(cc(O)c4c3C(=O)c3cc5c(c(O)c3C4=O)C(N=[N+]=[N-])CC(C)(O)C5)C(C)(O2)C1O (stereo not given) | 6.08 | 1760 | -0.3 | ILS (Mus musculus [10]): 33% |
| COc1c2c(cc3c1C(OC)CC(C)(O)C3)C(=O)c1c3c(cc(O)c1C2=O)C1(C)OC(O3)C(O)C(N(C)C)C1O (stereo not given) | 5.35 | 9700 | 0.6 | ILS (Mus musculus [9]): 25% |
| CN(C)C1C(O)C2Oc3c(cc(O)c4c3C(=O)c3cc5c(c(O)c3C4=O)CCC(C)(O)C5C(=O)O)C(C)(O2)C1O (stereo not given) | 5.25 | 14500 | 0.2 | ILS (Mus musculus [16]): -4% |
| COC(=O)C1c2cc3c(c(O)c2C(OC2OC(C)C(OC)C(C)(OC)C2OC)CC1(C)O)C(=O)c1c(O)cc2c(c1C3=O)OC1OC2(C)C(OC(C)=O)C(N(C)C)C1OC(C)=O (stereo not given) | 7.16 | 185 | -0.3 | ILS (Mus musculus [17]): 3% |
| COCCNC1CC(C)(O)Cc2cc3c(c(O)c21)C(=O)c1c(O)cc2c(c1C3=O)OC1OC2(C)C(O)C(N(C)C)C1O (stereo not given) | 5.98 | 2910 | 0.2 | ILS (Mus musculus [18]): 40% |
| C=CCOC1CC(C)(O)Cc2cc3c(c(O)c21)C(=O)c1c(O)cc2c(c1C3=O)OC1OC2(C)C(O)C(N(C)C)C1O (stereo not given) | 6.74 | 530 | 0.3 | ILS (Mus musculus [10]): 25% |
| COC1C(C)OC(OC2CC(C)(O)Cc3cc4c(c(O)c32)C(=O)c2c(O)cc3c(c2C4=O)OC2OC3(C)C(O)C(N(C)C=O)C2O)C(OC)C1(C)OC (stereo not given) | < 6.00 | >1000 | 0.1 | ILS (Mus musculus [4]): 0% |
| CN(C)C1C(O)C2Oc3c(cc(O)c4c3C(=O)c3cc5c(c(O)c3C4=O)C(N)CC(C)(O)C5)C(C)(O2)C1O (stereo not given) | 6.01 | 2000 | 0.2 | ILS (Mus musculus [18]): 47% |
